Data on 31 compounds can be found in ChEMBL document CHEMBL1128504, “Novel, potent, and orally active substance P antagonists: synthesis and antagonist activity of N-benzylcarboxamide derivatives of pyrido[3,4-b]pyridine” (J Med Chem, 1995).

In test [1] the target is Substance-P receptor (Homo sapiens, UniProt P25103). In words: Inhibition of [125I]-BH-Substance P binding to tachykinin receptor 1 in human IM-9 cells. The format is cell-based.
The test system of test [2] is Cavia porcellus. In words: Inhibition of capsaicin-induced plasma extravasation in guinea-pig trachea on intravenous administration. The class given is functional.
For test [3], the system named is Cavia porcellus. Description: Inhibition of capsaicin-induced plasma extravasation in guinea-pig trachea on peroral administration. The format is functional. To be noted: po. The procedure, abridged:
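Male Hartley guinea pigs (n = 6); sample given orally 45 min before pentobarbital 35 mg/kg ip. Capsaicin […] plus Evans' blue 20 mg/kg iv in ethanol-saline (3:7); trachea removed 10 min later after saline perfusion. Dye extracted in acetone-sodium sulfate and read at 620 nm per g tissue. Inhibition calculated relative to blank and control means.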

Test [4] deals with Cavia porcellus. In words: Percent inhibition of capsaicin-induced plasma extravasation in guinea-pig trachea at 3 mg/kg intravenous administration. The format is functional.

Sequence of Substance-P receptor (P25103 whole entry): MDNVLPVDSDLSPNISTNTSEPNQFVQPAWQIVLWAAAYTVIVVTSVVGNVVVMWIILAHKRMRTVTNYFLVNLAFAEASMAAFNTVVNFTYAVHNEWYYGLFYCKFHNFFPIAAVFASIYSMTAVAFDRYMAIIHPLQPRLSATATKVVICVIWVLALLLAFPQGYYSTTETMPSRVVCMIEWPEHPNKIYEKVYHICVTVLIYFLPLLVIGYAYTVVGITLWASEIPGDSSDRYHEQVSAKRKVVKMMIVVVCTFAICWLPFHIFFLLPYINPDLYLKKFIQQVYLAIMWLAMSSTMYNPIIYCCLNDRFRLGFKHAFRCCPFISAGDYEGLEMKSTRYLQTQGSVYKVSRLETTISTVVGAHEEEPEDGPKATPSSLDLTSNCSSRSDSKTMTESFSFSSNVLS

What is called IC50 is the concentration that gives 50% inhibition. Low values mean greater potency in that assay, high ones weaker potency in that assay. `Cc1cc(C)cc(CN(C)C(=O)Nc2c(-c3ccccc3)c3cc(C)c(C)cc3c(=O)n2C)c1` returned an IC50 in test [1] of 28 nM. Consider `Cc1ccc(-c2c(C(=O)N(C)Cc3cc(C)cc(C)c3)n(C)c(=O)c3ncccc23)cc1`, for which, in test [1], the IC50 came to 4.4 nM. As usually defined, the ED50 is the dose that gives a 50% effect, or the effect in half of the subjects. For the compound `CN(Cc1cc(C(F)(F)F)cc(C(F)(F)F)c1)C(=O)c1c(-c2ccc(F)cc2)c2cccnc2c(=O)n1C`, the ED50 is 0.017 mg/kg in test [2] and 0.068 mg/kg in test [3]. The same compound showed an IC50 in test [1] of 0.21 nM. For `CN(Cc1c(-c2ccccc2)c2ccccc2c(=O)n1C)C(=O)Cc1cc(C(F)(F)F)cc(C(F)(F)F)c1`, the IC50 in test [1] was 110 nM.

As to `CN(Cc1cc(C(F)(F)F)cc(C(F)(F)F)c1)C(=O)c1c(-c2ccccc2)c2cccnc2c(=O)n1C`, the ED50 in test [2] is 0.027 mg/kg; in test [3], 0.17 mg/kg. Besides, the IC50 in test [1] is 0.25 nM. `COc1ccccc1CNCc1c(-c2ccccc2)c2ccccc2c(=O)n1C` registered an IC50 in test [1] of 460 nM. In other words, the sub-micromolar range. By inhibition in vivo is commonly meant the relative decrease from the control value, in per cent. On to `Cc1cc2c(-c3ccccc3)c(NC(=O)N(C)Cc3ccccc3)n(C)c(=O)c2cc1C`, for which testing at 3 mg/kg in test [4] gave an inhibition in vivo of 57.3%. Turning to `Cc1cc2c(-c3ccccc3)c(NC(=O)N(C)Cc3cc(C(F)(F)F)cc(C(F)(F)F)c3)n(C)c(=O)c2cc1C`, the IC50 in test [1] was 54 nM.

In the case of `Cc1ccc(-c2c(C(=O)N(C)Cc3cc(C(F)(F)F)cc(C(F)(F)F)c3)n(C)c(=O)c3ncccc23)cc1` [7-METHYL-8-OXO-5-P-TOLYL-7,8-DIHYDRO-[1,7]NAPHTHYRIDINE-6-CARBOXYLIC ACID (3,5-BIS-TRIFLUOROMETHYL-BENZYL)-METHYL-AMIDE (STRUCTURAL MIX)], in test [3], the ED50 came to 0.11 mg/kg. Besides, in test [1], the IC50 turned out to be 7 nM. Consider `CN(Cc1ccccc1)C(=O)Nc1c(-c2ccccc2)c2ccccc2c(=O)n1C`, for which the IC50 in test [1] was determined as 1100 nM.

`Cc1cc2c(-c3ccccc3)c(NC(=O)N(C)Cc3ccccc3Cl)n(C)c(=O)c2cc1C` gave an inhibition in vivo at 3 mg/kg in test [4] of 58.5%. In test [2], `Cc1ccccc1-c1c(C(=O)NCc2cc(C(F)(F)F)cc(C(F)(F)F)c2)n(C)c(=O)c2ccccc12` had an ED50 of 1.1 mg/kg. In test [1], `COc1ccccc1CNC(=O)c1c(-c2ccccc2)c2ccccc2c(=O)n1C` displayed an IC50 of 860 nM. Take `COc1ccccc1CN[C@H]1CCCN[C@H]1c1ccccc1` [CP-99994]: the figures for the ED50 in test [2] and in test [3] were 0.017 mg/kg and 8.7 mg/kg, respectively. In test [1], `Cc1cc2c(-c3ccccc3)c(NC(=O)NCc3ccccc3)n(C)c(=O)c2cc1C` gave an IC50 of 140 nM. With `Cc1ccc(-c2c(C(=O)N(C)Cc3cc(Cl)cc(Cl)c3)n(C)c(=O)c3ncccc23)cc1`, in test [1], the IC50 worked out at 3.4 nM. For `COc1ccccc1CNC(=O)c1c(-c2ccccc2C)c2ccccc2c(=O)n1C`, the half-maximal inhibitory concentration (IC50) in test [1] is 470 nM. In turn, `Cc1cc(C)cc(CN(C)C(=O)c2c(-c3ccccc3C)c3ccccc3c(=O)n2C)c1` returned an IC50 in test [1] of 32 nM. On the same count and under the same terms, the same measure for `CN(Cc1ccccc1Cl)C(=O)c1c(-c2ccc(F)cc2)c2cccnc2c(=O)n1C`: 32 nM. As for `CN(Cc1cc(C(F)(F)F)cc(C(F)(F)F)c1)C(=O)c1c(-c2ccc(F)cc2)c2ccccc2c(=O)n1C`, the results for the ED50 in test [2] and in test [3] were 0.063 mg/kg and 1 mg/kg, respectively. The same compound displayed an IC50 in test [1] of 0.4 nM. In turn, `Cc1cc2c(-c3ccccc3)c(CNCc3cc(C(F)(F)F)cc(C(F)(F)F)c3)n(C)c(=O)c2cc1C` returned an IC50 in test [1] of 250 nM. `Cc1cc2c(-c3ccccc3)c(C(=O)N(C)Cc3cc(C(F)(F)F)cc(C(F)(F)F)c3)n(C)c(=O)c2cc1C` gave an ED50 in test [2] of 0.49 mg/kg. Turning to `Cc1cc(C)cc(CN(C)C(=O)c2c(-c3ccc(F)cc3)c3cccnc3c(=O)n2C)c1`, the IC50 in test [1] amounted to 5.1 nM. `CN(Cc1ccccc1Cl)C(=O)Nc1c(-c2ccc(F)cc2)c2ccccc2c(=O)n1C` displayed an IC50 in test [1] of 480 nM. Compared with the last compound, the IC50 is about 94-fold higher. In test [1], `COc1ccccc1CN(C)Cc1c(-c2ccccc2)c2cc(C)c(C)cc2c(=O)n1C` registered a 50% inhibitory concentration (IC50) of 800 nM. This IC50 lies about 1.7-fold higher than the previous one.

Turning to `Cc1ccccc1-c1c(C(=O)N(C)Cc2cc(C(F)(F)F)cc(C(F)(F)F)c2)n(C)c(=O)c2ccccc12`, the ED50 in test [2] was 0.18 mg/kg; in test [3], 0.81 mg/kg. In test [2], `COc1ccccc1CN(C)C(=O)c1c(-c2ccc(F)cc2)c2cccnc2c(=O)n1C` gave an ED50 of 0.084 mg/kg.

On to `Cn1c(C(=O)NCc2cc(C(F)(F)F)cc(C(F)(F)F)c2)c(-c2ccc(F)cc2)c2cccnc2c1=O`, for which the ED50 in test [2] worked out at 0.48 mg/kg. The IC50 in test [1] came out at 1.1 nM.

In test [1], `Cc1cccc(NC(=O)Nc2c(-c3ccccc3)c3cc(C)c(C)cc3c(=O)n2C)c1` registered an IC50 of 840 nM.

For the compound `CN(Cc1cc(C(F)(F)F)cc(C(F)(F)F)c1)Cc1c(-c2ccccc2)c2ccccc2c(=O)n1C`, in test [1], the IC50 worked out at 600 nM.

`COc1ccccc1CNCc1c(-c2ccccc2)c2cc(C)c(C)cc2c(=O)n1C` yielded an inhibition in vivo at 3 mg/kg in test [4] of 36.3%.
